# GASC1 inh – inhibitors of human demethylase GASC-1 KDM4C | GST-KDM4C 2-372, H3K9me3 peptide, LANCE TR-FRET | 96,000 compounds, 0.15% hits | Q9H3R0 | inhibition, % at 12.5 µM;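 active means mean replicate inhibition above about 25%, with at least 55% of replicates also reaching it, limit read from the data, passing the limit was not always enough; inconclusive means only one of those two conditions met; inactive means neither condition met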
#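 System: N-terminal GST-fused human GASC-1 (KDM4C) fragment, residues 2-372; amount: enzyme final amount 10 nM; incubation: reaction 30 min RT, detection step 1 h RT; medium: HEPES buffer, pH 7.5, plus ascorbate; technique: LANCE TR-FRET, Eu antibody, ULight-streptavidin, EDTA, ex 340 nm, em 618/671 nm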
# Pf Dd2 growth – blocks growth of Plasmodium falciparum Dd2 parasites. P. falciparum Dd2 growth, SYBR Green, 72 h; active compounds read low. activity change, % at 10 µM. 94,000 compounds, 2.3% hits. AID 1159554; in the data active means activity change below about -80%; inconclusive means no clear call, values can overlap the other calls
# IDH1 mut inh – inhibitors of human IDH1 R132H; IDH1 R132H reductase, diaphorase/resazurin fluorescence, 60 min; inhibition, % at 10 µM; AID 624101; 70,000 compounds, 0.18% hits; O75874; in the data active means inhibition above about 34%; inconclusive means no clear call, values can overlap the other calls; inactive means below about 11%;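 further: 0% = DMSO and 100% = no enzyme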
# Target sequence (O75874 whole entry R132H): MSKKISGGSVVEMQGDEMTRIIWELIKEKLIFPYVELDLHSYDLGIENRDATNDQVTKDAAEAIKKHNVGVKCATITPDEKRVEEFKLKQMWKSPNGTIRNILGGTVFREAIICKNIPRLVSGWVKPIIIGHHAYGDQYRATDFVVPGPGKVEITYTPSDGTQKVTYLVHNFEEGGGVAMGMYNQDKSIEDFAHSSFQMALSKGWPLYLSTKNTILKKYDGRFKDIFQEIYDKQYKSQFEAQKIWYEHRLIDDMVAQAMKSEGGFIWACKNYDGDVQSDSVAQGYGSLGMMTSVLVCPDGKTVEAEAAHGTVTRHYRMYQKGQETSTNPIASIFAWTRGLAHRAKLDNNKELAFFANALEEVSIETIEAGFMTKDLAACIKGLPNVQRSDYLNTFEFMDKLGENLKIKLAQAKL
# T cruzi growth-1 – inhibitors of T. cruzi proliferation; 77,000 compounds, 5.9% hits; T. cruzi beta-gal in NIH3T3, GalScreen luminescence, 90 h; inhibition, % at 8.34 µM;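 active means mean inhibition above about 93%, with at least 55% of replicates each passing it, limit read from the data, passing the limit was not always enough; inconclusive means only one of those two conditions holds; inactive means neither condition holds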
# T cruzi growth-2 – Trypanosoma cruzi proliferation inhibition. 5,600 compounds, 72% hits. inhibition, % at 8.35 µM. T. cruzi beta-gal in NIH3T3, GalScreen luminescence, 90 h. shares compounds with T cruzi growth-1;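 active means mean replicate inhibition above about 95% and at least 55% of replicates individually reaching it, limit read from the data; inconclusive means only one of the two criteria is met; inactive means neither criterion is met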
# T cruzi growth-3 – inhibitors of T. cruzi proliferation; shares compounds with T cruzi growth-1; T. cruzi beta-gal in NIH3T3, GalScreen luminescence, 90 h; inhibition, % at 2.09 µM; AID 651740; 5,600 compounds, 21% hits;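 active means mean inhibition above about 95%, with at least 55% of replicates also reaching it, limit read from the data; inconclusive means meets just one of the two conditions; inactive means meets neither condition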;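 further: plate controls were neutral control median for no effect and positive control median for full effect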
# NIH3T3 tox – kills mouse NIH/3T3 fibroblasts; AID 651742; 5,600 compounds, 14% hits; cytotoxicity (signal decrease), % at 8.35 µM; NIH/3T3 viability, CellTiter-Glo ATP luminescence, 90 h; shares compounds with T cruzi growth-1;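 active means mean signal decrease across replicates above about 35% based on untreated-well scatter, with enough replicates individually passing, limit read from the data; inconclusive means no rule stated though some were filed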;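 further: 0% = median of neutral control wells and 100% = median of positive control wells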
# 3T3 cytotox 2 – cytotoxicity in mouse NIH/3T3 fibroblasts; NIH/3T3 viability, CellTiter-Glo ATP luminescence, 90 h; shares compounds with T cruzi growth-1; 5,600 compounds, 56% hits; AID 651744; inhibition, % at 24.9 µM;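 active means mean loss of cell viability signal at or above a set limit, and enough replicates individually reaching it; inconclusive means meets only the mean limit or only the replicate share; inactive means meets neither condition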;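 further: 0% = median of neutral control wells and 100% = median of positive control wells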
# * hit, by the source's call; ? = inconclusive; / = no result shown. Rows were chosen to be rich in hits. Some 5.8% of all compounds tested hit in one or more screens of this group.
SMILES,GASC1 inh,Pf Dd2 growth,IDH1 mut inh,T cruzi growth-1,T cruzi growth-2,T cruzi growth-3,NIH3T3 tox,3T3 cytotox 2
C[C@@H]1CCCCO[C@H](CN(C)C(=O)c2ccccc2)[C@H](C)CN([C@@H](C)CO)C(=O)c2cc(NC(=O)Nc3ccc(C(F)(F)F)cc3)ccc2O1,0,-61,/,?,101*,112*,20,48*
C[C@H]1CN([C@@H](C)CO)S(=O)(=O)c2ccc(C#CCN(C)C)cc2O[C@H]1CN(C)C(=O)CC1CC1,7,3,0,?,100*,78,2,9
Cc1noc(C)c1NC(=O)Nc1ccc2c(c1)C(=O)N(C)[C@H]1CC[C@H](CC(=O)N[C@H]3CCN(Cc4ccccc4)C3)O[C@H]1CO2,0,-72,/,106*,-20,-18,6,2
OC[C@H]1[C@H](c2ccc(-c3cccnc3)cc2)[C@@H]2CN(Cc3ccccn3)CCCCN12,1,-13,/,?,106*,68,-9,-3
CCCNC(=O)N(C)C[C@H]1Oc2ncc(C3=CCCCC3)cc2C(=O)N([C@H](C)CO)C[C@@H]1C,1,15,/,47,/,/,/,/
CC(C)NC(=O)Nc1ccc2c(c1)CC(=O)N([C@@H](C)CO)C[C@H](C)[C@@H](CN(C)S(=O)(=O)c1ccc(F)cc1)O2,1,-19,0,41,/,/,/,/
COc1cccc(-c2cnc3c(c2)C(=O)N([C@H](C)CO)C[C@H](C)[C@H](CN(C)Cc2cccc(C(F)(F)F)c2)O3)c1,0,-18,4,?,107*,80,30,61*
C[C@H](CO)N1C[C@H](C)[C@@H](CN(C)C(=O)Nc2ccc3c(c2)OCO3)Oc2c(NS(=O)(=O)c3cn(C)cn3)cccc2C1=O,0,27,/,-96,/,/,/,/
O=C(c1cccc(F)c1)N1CC[C@H]2[C@H](CO)Nc3ccc(-c4cccc(F)c4)cc3[C@H]21,0,5,/,26,/,/,/,/
COc1cccc(S(=O)(=O)N(C)C[C@@H]2OCc3cn(nn3)CCCC(=O)N([C@@H](C)CO)C[C@H]2C)c1,0,5,-1,?,94,4,7,15
C[C@@H]1CN([C@H](C)CO)C(=O)c2cc(NC(=O)Cc3cn(C)c4ccccc34)ccc2O[C@@H]1CN(C)Cc1ccc(Oc2ccccc2)cc1,-1,-17,-4,96*,101*,76,12,53*
C[C@@H]1CCCCO[C@H](CN(C)C(=O)Nc2ccc(C(F)(F)F)cc2)[C@H](C)CN([C@@H](C)CO)C(=O)c2cc(NC(=O)Nc3ccc(F)cc3)ccc2O1,2,-76,/,111*,106*,118*,-8,13
CC(=O)N(C)C[C@H]1Oc2ncc(C#Cc3ccncc3)cc2C(=O)N([C@H](C)CO)C[C@@H]1C,1,20,8,/,/,/,/,/
CC(=O)N1CCCCN2[C@@H](CO)[C@@H](c3ccc(-c4ccc(C)cc4)cc3)[C@@H]2C1,0,28,/,106*,56,36,36*,66*
COc1cc(C)c(C(=O)Oc2cc(C)c(C(=O)O)c(O)c2C)c(OC)c1C,/,/,0,/,/,/,/,/
O=C(Cc1ccccc1)N1C[C@H]2[C@@H](c3ccccc31)[C@H](CO)N2C(=O)C1CC1,0,8,/,55,/,/,/,/
COc1nnc(-c2ccc(N3CCOCC3)c(NC(=O)COc3cccc(C)c3)c2)c2ccccc12,/,/,0,/,/,/,/,/
CN(C)CC(=O)N1[C@H](C(=O)NC2CCCC2)[C@@H](CO)[C@@H]2Cn3c(ccc(-c4ccc(F)cc4)c3=O)[C@@H]21,-2,0,/,105*,88,1,7,14
C[C@@H]1CN([C@H](C)CO)C(=O)c2ccccc2-c2ccccc2CO[C@H]1CN(C)S(=O)(=O)c1ccc(C(F)(F)F)cc1,0,-52,/,96*,?,28,-4,20
C[C@@H]1CN([C@H](C)CO)C(=O)c2cccc(NC(=O)Nc3ccccc3)c2O[C@H]1CN(C)Cc1ccc(-c2ccccc2)cc1,-2,-47,/,81,/,/,/,/
COc1ccc(NC(=O)Nc2ccc3c(c2)C(=O)N([C@H](C)CO)C[C@@H](C)[C@@H](CN(C)Cc2ccccc2)OCCCC[C@H](C)O3)cc1,2,-62,1,103*,108*,68,-3,59*
C[C@@H]1CN([C@H](C)CO)S(=O)(=O)c2ccc(C#CC3(O)CCCC3)cc2O[C@@H]1CN(C)C(=O)Cc1ccccc1,0,-22,-5,-169,/,/,/,/
C[C@@H]1CN([C@@H](C)CO)C(=O)c2cccc(NC(=O)Nc3ccc(C(F)(F)F)cc3)c2O[C@@H]1CN(C)Cc1ccc(-c2ccccc2)cc1,-2,-79,/,?,93,114*,92*,104*
COc1ccc2c3c([nH]c2c1)[C@@H](CO)NCC31CCN(C(=O)Nc2ccc3c(c2)OCO3)CC1,0,8,/,/,/,/,/,/
C[C@@H]1CCCCO[C@H](CN(C)Cc2ccccc2)[C@@H](C)CN([C@H](C)CO)C(=O)c2cc(NC(=O)Nc3cccc4ccccc34)ccc2O1,-2,23,/,/,/,/,/,/
COc1ccccc1-c1ccc2c(c1)O[C@H](CN(C)C)[C@H](C)CN([C@@H](C)CO)S2(=O)=O,2,-2,0,75,/,/,/,/
CCNC(=O)C[C@H]1CC[C@@H](NC(=O)C2CCOCC2)[C@H](CO)O1,1,12,0,43,/,/,/,/
Fc1cccc(-c2ccc(C3[C@@H]4CN(Cc5ccccc5F)C[C@H]3N4)cc2)c1 (some centres not stated),0,-33,/,/,/,/,/,/
C[C@H]1CN([C@@H](C)CO)C(=O)c2cccc(NC(=O)c3ccncc3)c2O[C@@H]1CN(C)Cc1ccncc1,3,6,/,52,/,/,/,/
C[C@H]1CN([C@@H](C)CO)C(=O)c2cc(NC(=O)Nc3cccc4ccccc34)ccc2O[C@@H]1CN(C)Cc1ccc(Oc2ccccc2)cc1,-2,-78,3,125*,98*,102*,41*,44*

# Source: PubChem
